Data taken from publication PMC3149845 (The Journal of neuroscience : the official journal of the …, 2011).
Numbering of substitutions follows the chain as printed. Entries after “also recorded” stand apart in the source; their conditions may differ. Peptide text beside a SMILES is read from it.

Legend:
hTas1R2/hTas1R3 = target: T1, hTas1R2/hTas1R3 (Homo sapiens, UniProt Q8TE23); assay: Ca2+ mobilization, wild type human sweet taste receptor; type: cell-based; conditions: for response in dose-response experiment: HEK293E cells with Gα16-gust44; for Bottom (B) of sigmoid dose-response fit / Top (T) of sigmoid dose-response fit: ΔF/F normalized to maximum response of hTas1R2/hTas1R3 to neotame
T1 sequence (Q8TE23 20-839): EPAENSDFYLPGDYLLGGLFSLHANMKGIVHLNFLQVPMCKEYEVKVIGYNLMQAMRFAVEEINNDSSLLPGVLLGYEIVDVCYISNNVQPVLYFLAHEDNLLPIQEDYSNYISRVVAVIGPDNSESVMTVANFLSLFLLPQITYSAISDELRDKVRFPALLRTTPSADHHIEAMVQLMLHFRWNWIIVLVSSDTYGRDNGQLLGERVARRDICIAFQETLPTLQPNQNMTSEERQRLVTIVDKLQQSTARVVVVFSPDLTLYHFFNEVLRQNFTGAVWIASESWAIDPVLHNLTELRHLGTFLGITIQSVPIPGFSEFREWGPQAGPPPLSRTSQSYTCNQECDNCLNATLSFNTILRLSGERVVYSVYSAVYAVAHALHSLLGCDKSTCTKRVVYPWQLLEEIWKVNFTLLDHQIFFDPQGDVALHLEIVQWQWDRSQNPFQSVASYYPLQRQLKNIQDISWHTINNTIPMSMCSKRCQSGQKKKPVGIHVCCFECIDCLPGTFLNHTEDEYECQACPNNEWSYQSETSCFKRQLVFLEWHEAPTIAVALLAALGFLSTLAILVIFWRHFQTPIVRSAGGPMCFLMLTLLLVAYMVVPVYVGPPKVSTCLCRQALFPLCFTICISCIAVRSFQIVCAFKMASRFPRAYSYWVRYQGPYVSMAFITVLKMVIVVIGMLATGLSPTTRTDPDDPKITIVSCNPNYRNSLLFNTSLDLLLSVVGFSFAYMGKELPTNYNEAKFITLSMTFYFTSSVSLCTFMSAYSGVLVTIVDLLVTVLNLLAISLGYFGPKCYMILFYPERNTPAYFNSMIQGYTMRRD
T1 sequence (Q7RTX0 21-852 partner): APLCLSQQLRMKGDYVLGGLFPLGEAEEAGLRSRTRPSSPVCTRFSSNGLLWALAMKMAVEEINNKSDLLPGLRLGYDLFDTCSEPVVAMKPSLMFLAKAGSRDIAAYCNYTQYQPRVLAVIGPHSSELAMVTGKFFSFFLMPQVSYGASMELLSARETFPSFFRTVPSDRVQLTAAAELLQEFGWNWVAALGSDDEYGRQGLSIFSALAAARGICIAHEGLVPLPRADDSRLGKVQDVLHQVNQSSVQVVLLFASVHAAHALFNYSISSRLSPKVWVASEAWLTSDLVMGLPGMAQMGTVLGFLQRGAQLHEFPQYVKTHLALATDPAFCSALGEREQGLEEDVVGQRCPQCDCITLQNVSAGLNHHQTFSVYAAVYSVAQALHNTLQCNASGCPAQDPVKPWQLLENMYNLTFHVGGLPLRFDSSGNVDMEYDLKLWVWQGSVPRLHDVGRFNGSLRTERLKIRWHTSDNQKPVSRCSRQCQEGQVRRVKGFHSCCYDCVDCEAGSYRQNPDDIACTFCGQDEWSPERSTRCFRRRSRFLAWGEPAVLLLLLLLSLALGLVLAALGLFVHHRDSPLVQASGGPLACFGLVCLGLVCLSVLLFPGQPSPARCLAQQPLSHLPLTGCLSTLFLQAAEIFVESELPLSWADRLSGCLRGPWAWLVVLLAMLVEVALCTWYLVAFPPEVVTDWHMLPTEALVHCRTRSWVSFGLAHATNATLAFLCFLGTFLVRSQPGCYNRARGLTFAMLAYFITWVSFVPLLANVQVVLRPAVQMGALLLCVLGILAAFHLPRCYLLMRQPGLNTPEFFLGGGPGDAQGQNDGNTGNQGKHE
Summary of the method: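 HEK293E cells (Opti-MEM, 5% FBS, 37°C) were seeded at 50,000/well and cotransfected with Tas1R plasmids and Gα16-gust44 (0.06 μg each per well). Medium changed at 20 h; assayed 24 h later after 1 h loading with 3 μm Fluo-4 AM in HBSS/20 mm HEPES. Fluorescence (ex 488/em 525 nm) read 2 s apart; tastant added at 30 s, 150 s further. Peak ΔF/F sigmoid-fitted; three independent experiments.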

smTas1R2/smTas1R3 = smTas1R2/smTas1R3 (Saimiri sciureus, UniProt A3QP08); assay: Ca2+ mobilization, wild type squirrel monkey sweet taste receptor; type: cell-based, squirrel monkey (Saimiri sciureus); conditions: HEK293E cells with Gα16-gust44
Sequence of smTas1R2/smTas1R3 (A3QP08 20-834): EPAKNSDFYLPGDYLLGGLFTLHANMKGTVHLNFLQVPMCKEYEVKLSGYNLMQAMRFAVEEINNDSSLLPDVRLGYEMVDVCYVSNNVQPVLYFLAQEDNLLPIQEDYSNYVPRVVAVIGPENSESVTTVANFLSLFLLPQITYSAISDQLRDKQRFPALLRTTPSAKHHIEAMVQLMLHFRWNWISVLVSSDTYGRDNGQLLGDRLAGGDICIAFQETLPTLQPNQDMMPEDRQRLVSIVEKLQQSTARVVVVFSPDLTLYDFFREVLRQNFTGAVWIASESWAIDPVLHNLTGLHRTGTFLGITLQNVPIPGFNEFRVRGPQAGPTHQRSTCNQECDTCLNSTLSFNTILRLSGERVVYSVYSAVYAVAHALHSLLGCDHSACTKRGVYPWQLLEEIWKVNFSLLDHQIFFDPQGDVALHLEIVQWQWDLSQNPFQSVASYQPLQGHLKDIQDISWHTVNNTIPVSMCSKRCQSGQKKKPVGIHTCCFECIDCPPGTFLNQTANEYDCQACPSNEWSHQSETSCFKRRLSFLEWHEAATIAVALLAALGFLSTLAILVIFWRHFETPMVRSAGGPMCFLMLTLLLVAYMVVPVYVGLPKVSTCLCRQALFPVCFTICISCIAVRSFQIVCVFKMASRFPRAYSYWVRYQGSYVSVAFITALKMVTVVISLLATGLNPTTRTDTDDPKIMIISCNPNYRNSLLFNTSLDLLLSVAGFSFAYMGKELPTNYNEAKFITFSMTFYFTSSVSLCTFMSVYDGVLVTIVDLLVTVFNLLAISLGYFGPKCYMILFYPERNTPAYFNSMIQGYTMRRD

[1] = target: T2, hTas1R2:S40T/D142E+hTas1R3 (Homo sapiens, UniProt Q8TE23, D142E/S40T); assay: Ca2+ mobilization, mutated human receptor; type: cell-based; conditions: for calcium response to sweetener: aspartame 10mM, neotame 1mM, sucralose 2 mM, compared with hTas1R2/hTas1R3; for response in dose-response experiment: versus hTas1R2+hTas1R3
T2 sequence (Q8TE23 20-839 S40T/D142E): T1 sequence (Q8TE23 20-839) with S21T, D123E
T2 sequence (Q7RTX0 21-852 partner): T1 sequence (Q7RTX0 21-852 partner)

smTas1R2:S67I+smTas1R3 = smTas1R2:S67I+smTas1R3 (Saimiri sciureus, UniProt A3QP08, S67I); assay: Ca2+ mobilization, mutated squirrel monkey receptor; type: cell-based, squirrel monkey (Saimiri sciureus); conditions: aspartame 10mM, neotame 1mM, sucralose 2 mM; compared with smTas1R2/smTas1R3
Sequence of smTas1R2:S67I+smTas1R3 (A3QP08 20-834 S67I): as the sequence (A3QP08 20-834) above, with S48I counted along it

[2] = ΔF/F normalized to maximum response of hTas1R2/hTas1R3 to neotame

Row | Structure (SMILES) | EC50 (hTas1R2/hTas1R3) [mM] | response in dose-response experiment (hTas1R2/hTas1R3) | Bottom (B) of sigmoid dose-response fit (hTas1R2/hTas1R3) | Top (T) of sigmoid dose-response fit (hTas1R2/hTas1R3) | response in dose-response experiment (smTas1R2/smTas1R3) | calcium response to sweetener [1] | response in dose-response experiment ([1]; dose-response) | calcium response to sweetener (smTas1R2:S67I+smTas1R3) | EC50 ([1]; HEK293E cells with Gα16-gust44, dose-response, calcium mobilization) [mM] | Bottom (B) of sigmoid dose-response fit [1, 2] | Top (T) of sigmoid dose-response fit [1, 2]
1 | COC(=O)[C@H](Cc1ccccc1)NC(=O)[C@@H](N)CC(=O)O [aspartame, L-α-aspartly-L-phenylalanine methyl ester] (H-Asp-Phe-OMe) | 5 | good response | 7.074 | 73.32 | no response | abolished | no responses | not able to recover |  |  | 
2 | COC(=O)[C@H](Cc1ccccc1)NC(=O)[C@H](CC(=O)O)NCCC(C)(C)C [neotame] |  | good response | −165.1 | 92.82 | no response | significantly reduced; also recorded: reduced the response to neotame by half | weaker responses | not able to recover | 1.4 | 1.387 | 61.12
